Assay results as given in ChEMBL document CHEMBL1140904, “Synthesis and analysis of novel glycerolipids for the treatment of metabolic syndrome” (J Med Chem, 2009).

Assays:
[1] = system: Rattus norvegicus; test: Effect on fatty acid composition in Wistar rat assessed as change in liver LCPUFA, n-6 level at dose equivalent to 85 umol of tetradecylthioacetic acid, po after 6 days; assay type: functional
Method in brief: (§1)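 Male Wistar rats were gavaged once daily for 6 days with compound in 0.5% CMC at 85 or 250 µmol TTA-equivalent per animal. Controls received palmitic acid. Liver was homogenized in 0.25 M sucrose/10 mM HEPES pH 7.4/1 mM EDTA at 0-4 °C. Lipids were extracted with chloroform:methanol 2:1 and spiked with 21:0 internal standard. Fatty acids were BF3-methanol transesterified and quantified as wt%. Values are mean ± SD, n=5.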

[2] = system: Rattus norvegicus; test: Decrease in liver triacylglycerol level in Wistar rat at dose equivalent to 250 umol of tetradecylthioacetic acid, po after 6 days relative to control; assay type: functional; design: scale not given: the % may be the effect or the level left
Method in brief: (§2)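 Male Wistar rats (170-210 g), housed in pairs with chow and water, were gavaged once daily for 6 days with test lipid in 0.5% (w/v) carboxymethylcellulose at 85 or 250 µmol TTA-equivalent per animal. Controls received palmitic acid in CMC. Plasma triacylglycerol and cholesterol were measured with an enzymatic kit, and liver levels were also determined. Values are mean ± SD, n=5 rats.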

[3] = system: Rattus norvegicus; test: Effect on fatty acid composition in Wistar rat assessed as change in plasma 18;2, n-6 level at dose equivalent to 250 umol of tetradecylthioacetic acid, po after 6 days; assay type: functional
[4] = system: Rattus norvegicus; test: Effect on fatty acid composition in Wistar rat assessed as change in plasma saturated fatty acid level at dose equivalent to 250 umol of tetradecylthioacetic acid, po after 6 days; assay type: functional
[5] = system: Rattus norvegicus; test: Effect on fatty acid composition in Wistar rat assessed as change in plasma LCn-6/18:2 level at dose equivalent to 250 umol of tetradecylthioacetic acid, po after 6 days; assay type: functional
[6] = system: Liver; test: Drug concentration in Wistar rat liver assessed as tetradecylthioacetic acid at dose equivalent to 85 umol of tetradecylthioacetic acid, po after 6 days; assay type: ADME, organism-based; conditions: in vivo, 144 h; method in brief: as §1
[7] = system: Rattus norvegicus; test: Effect on fatty acid composition in Wistar rat assessed as change in liver LCn-6/18:2 level at dose equivalent to 250 umol of tetradecylthioacetic acid, po after 6 days; assay type: functional; method in brief: as §1
[8] = system: Rattus norvegicus; test: Decrease in liver cholesterol level in Wistar rat at dose equivalent to 250 umol of tetradecylthioacetic acid, po after 6 days relative to control; assay type: functional; design: scale not given: the % may be the effect or the level left; method in brief: as §2
[9] = system: Rattus norvegicus; test: Effect on fatty acid composition in Wistar rat assessed as change in plasma LCn-6/18:2 level at dose equivalent to 85 umol of tetradecylthioacetic acid, po after 6 days; assay type: functional
[10] = system: Rattus norvegicus; test: Decrease in plasma cholesterol level in po dosed Wistar rat after 6 days; assay type: functional, organism-based; method in brief: as §2
[11] = system: Rattus norvegicus; test: Induction of PPAR-alpha-regulated mitochondrial fatty acyl-CoA oxidase activity in Wistar rat at dose equivalent to 250 umol of tetradecylthioacetic acid, po after 6 days relative to control; assay type: functional; conditions: in the assay text read “peroxisomal fatty acyl-CoA oxidase” for “mitochondrial fatty acyl-CoA oxidase”
Method in brief: (§3)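 Rats were dosed by gastric intubation for 6 days at 85 or 250 µmol TTA-equivalent in 0.5% CMC, with palmitic acid controls. Fatty acyl-CoA oxidase was measured in the liver postnuclear fraction by a coupled assay, following H2O2 production as the rise in dichlorofluorescein absorbance with palmitoyl-CoA. Mean ± SD, n=5.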

[12] = system: Rattus norvegicus; test: Effect on fatty acid composition in Wistar rat assessed as change in liver PUFA level at dose equivalent to 250 umol of tetradecylthioacetic acid, po after 6 days; assay type: functional; method in brief: as §1
[13] = system: Rattus norvegicus; test: Effect on fatty acid composition in Wistar rat assessed as change in plasma MUFA level at dose equivalent to 250 umol of tetradecylthioacetic acid, po after 6 days; assay type: functional
[14] = system: Rattus norvegicus; test: Effect on fatty acid composition in Wistar rat assessed as change in liver PUFA level at dose equivalent to 85 umol of tetradecylthioacetic acid, po after 6 days; assay type: functional; method in brief: as §1
[15] = system: Rattus norvegicus; test: Effect on fatty acid composition in Wistar rat assessed as change in liver MUFA level at dose equivalent to 85 umol of tetradecylthioacetic acid, po after 6 days; assay type: functional; method in brief: as §1
[16] = system: Rattus norvegicus; test: Induction of PPAR-alpha-regulated fatty acyl-CoA oxidase activity in po dosed Wistar rat after 6 days; assay type: functional, organism-based; method in brief: as §3
[17] = system: Rattus norvegicus; test: Effect on fatty acid composition in Wistar rat assessed as change in plasma PUFA level at dose equivalent to 250 umol of tetradecylthioacetic acid, po after 6 days; assay type: functional
[18] = system: Rattus norvegicus; test: Effect on fatty acid composition in Wistar rat assessed as change in plasma PUFA level at dose equivalent to 85 umol of tetradecylthioacetic acid, po after 6 days; assay type: functional
[19] = system: Rattus norvegicus; test: Induction of PPAR-alpha-regulated CPT2 activity in po dosed Wistar rat after 6 days relative to control; assay type: functional
Method in brief: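 Wistar rats were dosed orally for 6 days (85 or 250 µmol TTA-equivalent in 0.5% CMC; palmitic acid controls). CPT-II activity was measured in the liver mitochondrial fraction, prepared from sucrose/HEPES pH 7.4/EDTA homogenate at 0-4 °C. Means ± SD from 5 rats per group.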

[20] = system: Rattus norvegicus; test: Effect on fatty acid composition in Wistar rat assessed as change in liver 18;2, n-6 level at dose equivalent to 85 umol of tetradecylthioacetic acid, po after 6 days; assay type: functional; method in brief: as §1
[21] = system: Rattus norvegicus; test: Plasma concentration in Wistar rat assessed as tetradecylthioacetic acid at dose equivalent to 85 umol of tetradecylthioacetic acid, po after 6 days; assay type: ADME, organism-based; conditions: in vivo, 144 h
[22] = system: Rattus norvegicus; test: Effect on fatty acid composition in Wistar rat assessed as change in liver saturated fatty acid level at dose equivalent to 250 umol of tetradecylthioacetic acid, po after 6 days; assay type: functional; method in brief: as §1
[23] = system: Rattus norvegicus; test: Effect on fatty acid composition in Wistar rat assessed as change in liver saturated fatty acid level at dose equivalent to 85 umol of tetradecylthioacetic acid, po after 6 days; assay type: functional; method in brief: as §1
[24] = system: Rattus norvegicus; test: Effect on fatty acid composition in Wistar rat assessed as change in plasma LCPUFA, n-6 level at dose equivalent to 85 umol of tetradecylthioacetic acid, po after 6 days; assay type: functional
[25] = system: Rattus norvegicus; test: Effect on fatty acid composition in Wistar rat assessed as change in plasma 18;2, n-6 level at dose equivalent to 85 umol of tetradecylthioacetic acid, po after 6 days; assay type: functional
[26] = system: Rattus norvegicus; test: Effect on fatty acid composition in Wistar rat assessed as change in liver 18;2, n-6 level at dose equivalent to 250 umol of tetradecylthioacetic acid, po after 6 days; assay type: functional; method in brief: as §1
[27] = system: Rattus norvegicus; test: Decrease in plasma triacylglycerol level in po dosed Wistar rat after 6 days; assay type: functional, organism-based; method in brief: as §2
[28] = system: Rattus norvegicus; test: Induction of PPAR-alpha-regulated mitochondrial HMG-CoA synthase activity in Wistar rat at dose equivalent to 250 umol of tetradecylthioacetic acid, po after 6 days relative to control; assay type: functional
Method in brief: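 Wistar rats were gavaged daily for 6 days at 85 or 250 µmol TTA-equivalent in 0.5% CMC, with palmitic acid controls. HMG-CoA synthase activity was assayed in the liver postnuclear fraction by the Clinkenbeard method. Mean ± SD, 5 rats/group.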

[29] = system: Rattus norvegicus; test: Decrease in plasma cholesterol level in Wistar rat at dose equivalent to 250 umol of tetradecylthioacetic acid, po after 6 days relative to control; assay type: functional; design: scale not given: the % may be the effect or the level left; method in brief: as §2

CCCCCCCCCCCCCCSCC(=O)OC[C@H](COP(=O)([O-])OCC[N+](C)(C)C)OC(=O)CSCCCCCCCCCCCCCC [PHOSPHATIDYLCHOLINE]
Activity [1]: 26.13%
Activity [2]: 25%
Activity [3]: 17.97%
Activity [4]: 35.25%
Activity [5]: 1.25%
Drug uptake [6]: 1.28%
Drug uptake ([6]; in the assay text read “equivalent to 250 umol” for “equivalent to 85 umol”): 3.34%
Activity [7]: 3.49%
Activity [8]: 20%
Activity [9]: 0.97%
Activity [10]: Dose-dependent effect
fold change (FC) [11]: 5
Activity [12]: 4.05%
Activity [13]: 21.62%
Activity [14]: 4.91%
Activity [15]: 16.66%
Activity [16]: Dose-dependent effect
Activity [17]: 1.86%
Activity [18]: 2.42%
fold change (FC) [19]: 3
Activity [20]: 11.99%
Drug uptake [21]: 0.9%
Activity [22]: 39.22%
Activity [23]: 39.67%
Activity [24]: 19.06%
Activity [25]: 19.52%
Activity [26]: 8.79%
Activity [27]: Dose-dependent effect
fold change (FC) [28]: 4
Activity [29]: 60%
